# Activity calls are given as the source filed them. The calls are words filed in the database; no cut-off is given here.
# Tests used:
# MOLM-14 [1] = test: Induction of apoptosis in human MOLM14 cells assessed as necrotic cells at 10 uM after 72 hrs by Annexin V-FITC/propidium iodide staining-based flow cytometric analysis (reference value: 1%); format: functional
# Method in brief: (§1)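 100,000 cells per well treated with 2.5, 5.0 or 10 μM for 72 h. Washed in ice-cold Ca/Mg-free PBS, resuspended in 100 μl binding buffer, stained with 5 μl PI plus 3 μl annexin V-FITC for 15 min in the dark, then read immediately by flow cytometry. Quadrants scored as live, early apoptotic, late apoptotic and necrotic.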
# MV4-11 [2] = test: Cytotoxicity against human MV4-11 cells assessed as cell viability after 24 to 96 hrs by MTT assay; format: functional, cell-based
# Method in brief: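 AML cells kept in RPMI with 10 % FBS and 1 % penicillin-streptomycin at 37 °C, 5 % CO₂, mycoplasma-screened. Seeded at 8,000 cells/well across a range of concentrations and read at several times up to 96 h. MTT added to 0.5 mg/ml final for 3 h at 37 °C, formazan dissolved in SDS-HCl, absorbance read at 570 nm. IC50 taken from the dose-response curves.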
# MOLM-13 (Homo sapiens) [3] = test: Induction of apoptosis in human MOLM13 cells assessed as early apoptotic cells at 10 uM after 72 hrs by Annexin V-FITC/propidium iodide staining-based flow cytometric analysis (reference value: 11%)
# MOLM-13 (Homo sapiens) [4] = test: Induction of apoptosis in human MOLM13 cells assessed as upregulation of cleaved PARP expression after 24 hrs by Western blot analysis
# MV4-11 [5] = test: Induction of apoptosis in human MV4-11 cells assessed as necrotic cells at 2.5 uM after 72 hrs by Annexin V-FITC/propidium iodide staining-based flow cytometric analysis relative to control; format: functional
# Method in brief: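 MV4-11 cells (RPMI, 10 % FBS, 37 °C, 5 % CO2), 100,000 per well, exposed to PTB at 2.5, 5.0 or 10 μM for 72 h. Washed in ice-cold Ca/Mg-free PBS, stained with annexin V-FITC and PI in 1X binding buffer for 15 min in the dark, then read at once by flow cytometry. Necrotic cells are the annexin-negative/PI-positive quadrant.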
# MOLM-13 (Homo sapiens) [6] = test: Induction of apoptosis in human MOLM13 cells after 72 hrs by Annexin V-FITC/propidium iodide staining-based flow cytometric analysis
# [7] = Cytotoxicity against C57BL/6 mouse bone marrow cells assessed as cell viability at 5 to 10 uM measured up to 72 hrs by MTT assay; format: cell-based
# Method in brief: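 Total bone marrow from C57BL/6 mice cultured in IMDM with 20 % FBS, 10 ng/ml mouse IL-3, 10 ng/ml IL-6 and 50 ng/ml SCF. Exposed to 5 or 10 μM for up to 72 h. MTT added to 0.5 mg/ml for 3 h at 37 °C, formazan dissolved in SDS-HCl, A570 read. Three independent experiments, quadruplicate wells, mean ± SD.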
# MV4-11 [8] = test: Effect on total histone H3 protein expression in human MV4-11 cells by Western blot analysis; format: ADME, cell-based
# Method in brief: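 Histones acid-extracted from MV4-11 cells: Triton/EDTA buffer lysis, NaCl wash, then 0.24 M H₂SO₄ final on ice for 2 h and acetone precipitation. Protein measured by Bradford. 0.5 µg loaded on 4-20 % gradient gels and transferred to PVDF. Anti-histone H3 probed as loading control alongside anti-acetyl-H3 (1:1000 in 5 % milk, overnight, 4 °C); HRP secondary 1 h, ECL detection.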
# MOLM-13 (Homo sapiens) [9] = test: Induction of apoptosis in human MOLM13 cells assessed as early apoptotic cells at 2.5 uM after 72 hrs by Annexin V-FITC/propidium iodide staining-based flow cytometric analysis (reference value: 11%)
# [10] = biological target: T1, Protein deacetylase HDAC6 (Homo sapiens) (UniProt Q9UBN7); test: Inhibition of HDAC6 in human MV4-11 cells assessed as increase in acetylation of tubulin at lysine 40 by Western blot analysis; format: cell-based
# T1 sequence (whole entry): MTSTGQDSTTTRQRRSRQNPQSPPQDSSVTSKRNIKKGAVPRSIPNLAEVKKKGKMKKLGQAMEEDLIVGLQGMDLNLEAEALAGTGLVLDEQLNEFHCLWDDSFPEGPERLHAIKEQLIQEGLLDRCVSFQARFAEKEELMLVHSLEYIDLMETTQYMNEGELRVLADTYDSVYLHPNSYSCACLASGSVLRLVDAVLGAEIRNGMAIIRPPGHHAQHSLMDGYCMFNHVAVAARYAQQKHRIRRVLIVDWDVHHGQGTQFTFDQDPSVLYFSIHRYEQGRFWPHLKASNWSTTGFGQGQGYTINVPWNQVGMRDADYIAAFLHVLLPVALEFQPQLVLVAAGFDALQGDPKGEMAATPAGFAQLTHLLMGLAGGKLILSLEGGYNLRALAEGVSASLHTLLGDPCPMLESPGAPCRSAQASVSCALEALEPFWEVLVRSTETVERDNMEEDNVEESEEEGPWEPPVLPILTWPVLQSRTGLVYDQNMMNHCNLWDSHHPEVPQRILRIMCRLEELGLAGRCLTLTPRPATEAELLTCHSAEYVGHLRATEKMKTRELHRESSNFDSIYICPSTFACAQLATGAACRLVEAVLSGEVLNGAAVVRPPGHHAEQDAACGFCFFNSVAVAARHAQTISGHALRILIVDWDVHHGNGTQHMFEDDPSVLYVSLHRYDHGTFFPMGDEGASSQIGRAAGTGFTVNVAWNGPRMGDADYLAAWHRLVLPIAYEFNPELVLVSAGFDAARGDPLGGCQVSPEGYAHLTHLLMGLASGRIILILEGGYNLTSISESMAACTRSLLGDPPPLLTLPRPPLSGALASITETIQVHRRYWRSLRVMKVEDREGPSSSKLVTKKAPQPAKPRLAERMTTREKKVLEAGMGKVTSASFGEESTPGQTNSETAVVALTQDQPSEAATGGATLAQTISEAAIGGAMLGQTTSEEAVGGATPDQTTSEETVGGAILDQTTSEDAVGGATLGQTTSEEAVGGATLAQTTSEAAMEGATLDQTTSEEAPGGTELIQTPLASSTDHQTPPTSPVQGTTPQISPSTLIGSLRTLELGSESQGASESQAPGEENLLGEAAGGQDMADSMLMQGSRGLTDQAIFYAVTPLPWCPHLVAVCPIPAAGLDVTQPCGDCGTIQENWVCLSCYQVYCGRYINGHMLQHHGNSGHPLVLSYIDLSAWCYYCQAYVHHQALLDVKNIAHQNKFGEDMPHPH
# MOLM-14 [11] = test: Induction of apoptosis in human MOLM14 cells assessed as early apoptotic cells at 10 uM after 72 hrs by Annexin V-FITC/propidium iodide staining-based flow cytometric analysis (reference value: 7%); format: functional; method in brief: as §1
# MOLM-14 [12] = test: Induction of apoptosis in human MOLM14 cells after 72 hrs by Annexin V-FITC/propidium iodide staining-based flow cytometric analysis; format: functional, cell-based; method in brief: as §1
smiles,measurement,setting,value
c1ccc(Oc2ccc(-c3cn(-c4noc5ccccc45)nn3)cc2)cc1,Activity,MOLM-14 [1],10%
same,Activity,MV4-11 [2],Dose-dependent effect
same,Activity,MOLM-13 (Homo sapiens) [3],28%
same,Activity,MOLM-13 (Homo sapiens) [4],Dose-dependent effect
same,Activity,MV4-11 [5],2%
same,Activity,MOLM-13 (Homo sapiens) [6],Dose-dependent effect
same,Activity,[7],Non-toxic
same,Activity,MV4-11 [8],Non-toxic
same,Activity,MOLM-13 (Homo sapiens) [9],15%
same,inhibition,[10],Active
same,Activity,MOLM-14 [11],24%
same,Activity,MOLM-14 [12],Dose-dependent effect

# — ChEMBL document CHEMBL3612059, “Synthesis of 1,2-benzisoxazole tethered 1,2,3-triazoles that exhibit anticancer activity in acute myeloid leukemia cell lines by inhibiting histone deacetylases, and inducing p21 and tubulin acetylation” (Bioorg Med Chem, 2015)
